Data set [1] is described as follows: Drug metabolism in CD1 mouse muscle assessed as glycerol conjugate formation at 6 mg/kg, ip dosed once daily for 3 days followed by dosing of 1:1 mixtures of 2-(2-Carboxyethyl)-4-methyl-5-propyl-(3-13C-furan)-3-13Ccarboxylateand test compound on day 4 and 5 measured 1 hr post dose on day 5 by HPLC-MS analysis. The format is ADME, organism-based, Muscle tissue. As to conditions: in vivo. In a few lines: (§1)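 Mice received CMPF 6 mg/kg intraperitoneally for three days, then 1:1 labeled/unlabeled CMPF mixtures on days four and five. On day five they were euthanized 1 h post-dose, and plasma, adipose, muscle and liver were collected. Samples were analysed by HPLC-MS, with MS/MS of product ions. Metabolites were identified by the distinctive isotope patterns from the 1:1 label mixture.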

Data set [2] is described as follows: Drug metabolism in CD1 mouse muscle assessed as oxidative metabolites formation at 6 mg/kg, ip dosed once daily for 3 days followed by dosing of 1:1 mixtures of 2-(2-Carboxyethyl)-4-methyl-5-(1-propyl-1-13C)furan-3-carboxylic Acid and test compound on day 4 and 5 measured 1 hr post dose on day 5 by HPLC-MS analysis. The format is ADME, organism-based, Muscle tissue. The note with it: in vivo. In a few lines:
(§2)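 CMPF given 6 mg/kg i.p. once daily for three days. On days four and five, 1:1 mixtures of stable-isotope-labelled and unlabelled CMPF were dosed. Mice were killed 1 h after the day-five dose. Plasma, adipose, muscle and liver were collected and analysed by HPLC-MS (MS/MS for product ions). Metabolites were identified by their distinctive isotope patterns from the labelled/unlabelled mixture.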

The test system of data set [3] is Plasma. Kind of data set: Drug metabolism in CD1 mouse plasma assessed as glucuronide conjugate formation at 6 mg/kg, ip dosed once daily for 3 days followed by dosing of 1:1 mixtures of 2-(2-Carboxyethyl)-4-methyl-5-propyl-(3-13C-furan)-3-13Ccarboxylate and test compound on day 4 and 5 measured 1 hr post dose on day 5 by HPLC-MS analysis. As to conditions: in vivo. The format is ADME, organism-based. In a few lines:
as §2

Data set [4] in a line: Drug metabolism in CD1 mouse adipose assessed as diacylglycerol conjugate formation at 6 mg/kg, ip dosed once daily for 3 days followed by dosing of 1:1 mixtures of 2-(2-Carboxyethyl)-4-methyl-5-propyl-(3-13C-furan)-3-13Ccarboxylateand test compound on day 4 and 5 measured 1 hr post dose on day 5 by HPLC-MS analysis. The class given is ADME, organism-based, Adipose tissue. The note with it: in vivo. In a few lines: as §1

Data set [5] in a line: Suppression of KCl-stimulated insulin secretion in mouse pancreatic islet at 200 uM incubated for 24 hrs followed by KCl stimulation for 20 mins by HTRF assay. The format is ADME, cell-based. In a few lines:
(§3)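 Mouse islets treated with compounds at 200 µM. Insulin secretion was then measured under low- and high-glucose GSIS conditions and under KCl stimulation, and intracellular insulin content was measured. Mean of n = 4-5 experiments with SEM.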
In general terms: TR-FRET usually uses a lanthanide donor and a delayed reading to cut background.

The nature of data set [6]: Suppression of glucose stimulated insulin secretion in mouse pancreatic islet at 200 uM incubated for 24 hrs followed by glucose stimulation for 20 mins by HTRF assay relative to control.
Data set [7] can be described thus: Drug metabolism in CD1 mouse adipose assessed as monoacylglycerol conjugate formation at 6 mg/kg, ip dosed once daily for 3 days followed by dosing of 1:1 mixtures of 2-(2-Carboxyethyl)-4-methyl-5-propyl-(3-13C-furan)-3-13Ccarboxylateand test compound on day 4 and 5 measured 1 hr post dose on day 5 by HPLC-MS analysis. The class given is ADME, organism-based, Adipose tissue. As to conditions: in vivo. In a few lines:
as §1

A short description of data set [8]: Clearance in mouse at 3 mg/kg, iv. The class given is ADME, organism-based. As to conditions: in vivo.
Data set [9] relates to Plasma. The data set can be described thus: Drug metabolism in CD1 mouse plasma assessed as monoacylglycerol conjugate formation at 6 mg/kg, ip dosed once daily for 3 days followed by dosing of 1:1 mixtures of 2-(2-Carboxyethyl)-4-methyl-5-(1-propyl-1-13C)furan-3-carboxylic Acid and test compound on day 4 and 5 measured 1 hr post dose on day 5 by HPLC-MS analysis. The format is ADME, organism-based. The note with it: in vivo. In a few lines: as §2

The subject of another data set is HEK293. The data set can be described thus: Cytotoxicity against HEK293 cells assessed as fold change in capase3/7 activity by Caspase-Glo 3/7 assay relative to DMSO. The format is cell-based. As to conditions: human.
Data set [10] can be described thus: Half life in mouse at 1 mg/kg, iv. The class given is ADME, organism-based. The note with it: in vivo. In a few lines: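 Mouse pharmacokinetics after single intravenous CMPF dosing at 1 or 3 mg/kg. Plasma exposure was followed over time to derive AUC, C0, terminal half-life, clearance and volume of distribution.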
Data set [11] in a line: Drug metabolism in CD1 mouse adipose assessed as diacylglycerol conjugate formation at 6 mg/kg, ip dosed once daily for 3 days followed by dosing of 1:1 mixtures of 2-(2-(Carboxy-13C)ethyl)-4-methyl-5-propylfuran-3-carboxylic-2-13C Acid and test compound on day 4 and 5 measured 1 hr post dose on day 5 by HPLC-MS analysis. The class given is ADME, organism-based, Adipose tissue. As to conditions: in vivo. In a few lines:
as §1

The nature of data set [12]: AUC in mouse at 3 mg/kg, iv. The format is ADME, organism-based. As to conditions: in vivo.
Data set [13] deals with Liver. The data set can be described thus: Drug metabolism in CD1 mouse liver assessed as monoacylglycerol conjugate formation at 6 mg/kg, ip dosed once daily for 3 days followed by dosing of 1:1 mixtures of 2-(2-(Carboxy-13C)ethyl)-4-methyl-5-propylfuran-3-carboxylic-2-13C Acid and test compound on day 4 and 5 measured 1 hr post dose on day 5 by HPLC-MS analysis. The class given is ADME, organism-based. As to conditions: in vivo. In a few lines: as §1

A short description of data set [14]: Suppression of glucose-stimulated insulin secretion in mouse pancreatic islet at 200 uM incubated for 24 hrs followed by glucose stimulation for 20 mins by HTRF assay. The class given is ADME, cell-based. In a few lines:
as §3

A short description of data set [15]: Drug metabolism in CD1 mouse adipose assessed as glycerol conjugate formation at 6 mg/kg, ip dosed once daily for 3 days followed by dosing of 1:1 mixtures of 2-(2-Carboxyethyl)-4-methyl-5-propyl-(3-13C-furan)-3-13Ccarboxylateand test compound on day 4 and 5 measured 1 hr post dose on day 5 by HPLC-MS analysis. As to conditions: in vivo. The class given is ADME, organism-based, Adipose tissue. In a few lines:
as §1

For data set [16], the system named is Liver. The data set can be described thus: Drug metabolism in CD1 mouse liver assessed as monoacylglycerol conjugate formation at 6 mg/kg, ip dosed once daily for 3 days followed by dosing of 1:1 mixtures of 2-(2-Carboxyethyl)-4-methyl-5-propyl-(3-13C-furan)-3-13Ccarboxylateand test compound on day 4 and 5 measured 1 hr post dose on day 5 by HPLC-MS analysis. The note with it: in vivo. The class given is ADME, organism-based. In a few lines: as §1

Data set [17] in a line: Drug metabolism in CD1 mouse muscle assessed as diacylglycerol conjugate formation at 6 mg/kg, ip dosed once daily for 3 days followed by dosing of 1:1 mixtures of 2-(2-Carboxyethyl)-4-methyl-5-propyl-(3-13C-furan)-3-13Ccarboxylateand test compound on day 4 and 5 measured 1 hr post dose on day 5 by HPLC-MS analysis. The note with it: in vivo. The class given is ADME, organism-based, Muscle tissue. In a few lines:
as §1

A short description of data set [18]: Drug metabolism in CD1 mouse muscle assessed as diacylglycerol conjugate formation at 6 mg/kg, ip dosed once daily for 3 days followed by dosing of 1:1 mixtures of 2-(2-Carboxyethyl)-4-methyl-5-(1-propyl-1-13C)furan-3-carboxylic Acid and test compound on day 4 and 5 measured 1 hr post dose on day 5 by HPLC-MS analysis. The class given is ADME, organism-based, Muscle tissue. The note with it: in vivo. In a few lines: as §1

Data set [19] relates to Liver. The data set can be described thus: Drug metabolism in CD1 mouse liver assessed as oxidative metabolites formation at 6 mg/kg, ip dosed once daily for 3 days followed by dosing of 1:1 mixtures of 2-(2-Carboxyethyl)-4-methyl-5-propyl-(3-13C-furan)-3-13Ccarboxylateand test compound on day 4 and 5 measured 1 hr post dose on day 5 by HPLC-MS analysis. As to conditions: in vivo. The format is ADME, organism-based. In a few lines:
as §1

In data set [20] the test system is Liver. The data set can be described thus: Drug metabolism in CD1 mouse liver assessed as loss of C2 carboxyl during fragmentation at 6 mg/kg, ip dosed once daily for 3 days followed by dosing of 1:1 mixtures of 2-(2-Carboxyethyl)-4-methyl-5-(1-propyl-1-13C)furan-3-carboxylic Acid and test compound on day 4 and 5 measured 1 hr post dose on day 5 by HPLC-MS analysis. The class given is ADME, organism-based. The note with it: in vivo. In a few lines: as §1

This is an account of results in ChEMBL document CHEMBL4004837, “Synthesis and Characterization of Urofuranoic Acids: In Vivo Metabolism of 2-(2-Carboxyethyl)-4-methyl-5-propylfuran-3-carboxylic Acid (CMPF) and Effects on in Vitro Insulin Secretion” (J Med Chem, 2017).

For the molecule `CCCc1oc(CCC(=O)O)c(C(=O)O)c1C`, the Drug metabolism entry is listed as “Metabolite_Notdetected” in [1]; “Metabolite_Notdetected” in [2]; “Metabolite_Detected” in the data set with Plasma [3]; “Metabolite_Notdetected” in [4]; “Metabolite_Notdetected” in data set [7]; “Metabolite_Notdetected” with Plasma [9]. Moreover, the Drug metabolism result (in [11]; with Liver [13]; in data set [15]; with Liver [16]; in data set [17]; in data set [18]) was “Metabolite_Notdetected” in each case. The results for the Drug metabolism result in the data set with Liver [19] and in the data set on Liver [20] were “Metabolite_Notdetected” and “Metabolite_Detected”, respectively. The Activity entry in [5], in data set [6] and in data set [14] was “Toxic” each time. In [8], the clearance (commonly a measure of how efficiently the substance is removed, as volume per time) worked out at 0.85 mL/min/kg. Besides, the fold change (FC) in the data set with HEK293 fell in the range of 0.8 to 1.1. For the same molecule, the half-life (as a rule, how long it takes for the measured level to halve) in data set [10] is 4.5 h. Moreover, the area under the curve (AUC) – broadly, concentration integrated over time – in data set [12] was 210 µM·h.
